# Shown are actives, neighbours in structure and some others; about 2% of the full set was active somewhere.
# INS promoter inh – inhibitors of insulin promoter-driven GFP, primary screen, imaging, TRM-6 cells (human fetal islet line), eGFP reporter, cell count; reporter expression induced with tamoxifen; inhibition, % at 2 µM; 130,000 tested, 0.9% active; AID 1273, 2008;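 active means inhibition above the mean plus 3 SD, with well images judged a real hit on visual review, cut at about 60% in these data, passing the limit was not always enough; inconclusive means inhibition over the cutoff but images rejected on review; inactive means inhibition not above the cutoff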
# Insulin prom up – insulin promoter activators in MIN6 cells, imaging, high-content screening, mouse beta cells | MIN6 insulin promoter-GFP reporter; stronger effect = higher value | z-score at 5 µM | 190,000 tested, 0.3% active | AID 1625, 2009;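 active means z-score above 3 at 5 µM with at least 500 cells counted in the well; inconclusive means wells under 500 cells, flagged as cytotoxic or low count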
# Autophagy HCS – autophagy modulators in MEF cells, primary screen, imaging, high-content, MEF GFP-LC3. AID 463193, 2010. calls only at 10 µM (by protocol). 190,000 tested, 0.98% active. MEF GFP-LC3 puncta imaging; test concentration mostly 10 µM;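 active means percentage of spot-positive cells more than 3 SD above its plate mean, without a fluorescence outlier flag or 80% toxicity; inconclusive means no clear call, values can overlap the other calls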;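 further: spot-positive cell cutoff set from DMSO-treated cells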
# Dynein transport – inhibitors of GR-EGFP nuclear translocation, primary screen, dynein cargo transport inhibitor project, imaging, high-content, 3617.4 mouse cells | test concentration mostly 20 µM; stimulated with dexamethasone, 1 µM; stronger effect = lower value | z-score, hits read low | 220,000 tested, 0.47% active | AID 1381, 2008;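 active means plate z-score of nuclear minus cytoplasmic receptor signal below a set negative limit, without overly bright fluorescence or cell loss, cut at about -3.5 in these data, passing the limit was not always enough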;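 further: z-score of nuclear minus cytoplasmic ring GR-EGFP intensity difference per well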
#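 medium = tetracycline-free induction medium containing charcoal-stripped FBS | probe or stimulus = dexamethasone, 1.0 µM final | timing = 48 h induction, then 1 h compound, then 30 min agonist, 37 °C | detection = automated 10x imaging of fixed Hoechst-stained cells | read-out basis = nuclear versus cytoplasmic GR-EGFP signal, averaged per well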
# Dynein confirm – dynein cargo transport inhibitors, GR-EGFP translocation, confirmation, imaging, high-content imaging, GR-EGFP cells; calls only at 20 µM; shares compounds with Dynein transport; 1,000 tested, 69% active; 3617.4 GR-EGFP nuclear translocation imaging, dexamethasone-induced; AID 463116, 2010;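 active means inhibition of receptor movement into the nucleus at or above a set limit in both runs, with normal cell brightness and cell count; inconclusive means limit reached in only one run, brightness and count normal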;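 further: dexamethasone at 1 µM final in well for 30 min; nuclear minus cytoplasmic GR-EGFP mean intensity difference in channel 2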
# Numbers without * were called inactive; i = inactive; ? = inconclusive; . = not tested or not shown; + = active, no number.
SMILES,INS promoter inh,Insulin prom up,Autophagy HCS,Dynein transport,Dynein confirm
CCCCCCn1c(O)c(C=Nc2ccccc2N2CCOCC2)c(=O)[nH]c1=S,.,3.2*,.,0.33,.
Cc1c(C=C2C(=O)NC(=O)NC2=O)c(=O)n(-c2ccccc2)n1C,40,-0.78,i,0.74,.
CN1C(=O)/C(=C/C=C/c2ccco2)C(=O)NC1=S,.,-0.18,.,-0.76,.
CCNC(=O)[C@H]1O[C@@H](n2cnc3c(N)ncnc32)[C@H](O)[C@@H]1O,.,0.18,.,.,.
O=C1NC(=O)N(c2ccccc2)C(=O)/C1=C/C=C/c1ccco1,.,-0.08,.,-2.2,.
O=C(C1CCC(=O)N1C1CCCC1)N1CCC2(CC1)OCCO2 (stereo not drawn),20,0.44,i,1.2,.
COc1cc(O)c(C(=O)O)c(-c2cc(O)c(O)cc2C)c1,.,-0.37,.,-1.8,.
C/C(=C\c1ccc(N(C)C)cc1)[N+](=O)[O-],.,-1.2,i,-4.5*,+
C=CCN(CC#CCOc1ccccc1OC)CC=C,.,0.58,i,-0.022,.
O=C1NC(=O)N(Cc2ccccc2)C(=O)/C1=C\C=C\c1ccco1,.,.,i,-4.4*,+
O=C(N/N=C\C1C(=O)NC(=S)N(c2ccccc2)C1=O)c1ccc(O)cc1 (stereo not drawn),0,-0.82,i,-0.36,.
CC1(C)C[C@H]2C=C(C=O)[C@]3(C=O)C[C@]3(C)[C@H]2C1,-277,?,i,-5.1,+
O=C1NC(=O)N(CCc2ccc(F)cc2)C(=O)/C1=C\C=C\c1ccccc1,-20,0.82,i,-4.1*,+
C=CCN1C(=O)/C(=C/c2cc(C)n(-c3cccnc3)c2C)C(=O)NC1=S,11,-0.49,i,-6.5*,i
C=CCn1c(O)c(C(C)=NC(C)c2ccccc2)c(=O)[nH]c1=O (stereo not drawn),.,0.18,.,-0.4,.
COc1ccc2nc3oc(C(=O)N4CCC5(CC4)OCCO5)cc3cc2c1,67,0.16,i,1.1,.
CN1CCN(c2ccc([N+](=O)[O-])c3no[n+]([O-])c23)CC1,.,?,.,-4.7*,i
C=C1C(=O)O[C@H]2C[C@@H](C)[C@@H]3C=CC(=O)[C@@]3(C)C[C@H]12,.,.,.,-3.8*,+
COc1ccc(C(=O)CN2CCOCC2)cc1F,82*,0.8,i,1.4,.
NC(=O)c1cn(C2OC(CO)C(O)C2O)c2ncnc(N)c12 (stereo not drawn),64*,.,i,0.5,.
CCN(CC)c1ccc(C=C2C(=O)NC(=S)NC2=O)cc1,.,0.53,.,-5.1*,?
CN1C(=O)c2ccccc2NC(=O)C1Cc1ccccc1 (stereo not drawn),.,0.98,i,0.68,.
CN(C)CCNC(=O)c1cccn(Cc2cccc(C(F)(F)F)c2)c1=O,.,-0.18,+,-0.61,.
Cc1ccc(N2C(=O)NC(=O)/C(=C\C=C\c3ccco3)C2=O)cc1C,-26,0.03,i,-5.6*,+
Cc1cc([N+](=O)[O-])c2ccccc2[n+]1[O-],.,-6.1,.,-4.5*,+
COc1ccc(C(c2c(O)c3ccccc3oc2=O)c2c(C)n(C)n(-c3ccccc3)c2=O)cc1 (stereo not drawn),64*,-0.08,i,-0.36,.
Cn1cccc1/C=C1\C(=O)NC(=O)N(Cc2ccco2)C1=O,.,.,i,-0.23,.
CCN(CC)c1ccc(/C=N/c2sc3c(c2C#N)C2CCN3CC2)c(O)c1,-285,.,?,-3.7,+

# From PubChem BioAssay
